Experimental data: ChEMBL document CHEMBL3808334, “Synthesis and in vitro evaluation of novel triazine analogues as anticancer agents and their interaction studies with bovine serum albumin” (Eur J Med Chem, 2016)

Legend:
Type in all cases: functional
MDA-MB-231 = test: Growth inhibition of human MDA-MB-231 cells assessed as cell growth at 10^-6 M incubated for 48 hrs by sulforhodamine B assay; conditions: MDA-MB-231, 48 h, read-out: Activity
[1] = Growth inhibition of human SKOV3 cells incubated for 48 hrs by sulforhodamine B assay; conditions: SK-OV-3, 48 h
Summary of the method: (§1)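 Cells were plated at 5,000–40,000 per well according to doubling time and preincubated 24 h at 37 °C in 5% CO2; time-zero plates were then TCA-fixed. Five concentrations (10-fold or ½-log dilutions, DMSO stock) were incubated 48 h. Cells were TCA-fixed, stained with 0.4% SRB and read at 515 nm. GI50 was taken where [(Ti−Tz)/(C−Tz)]×100 = 50.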

[2] = Growth inhibition of human SKOV3 cells assessed as cell growth at 10^-4 M incubated for 48 hrs by sulforhodamine B assay; conditions: SK-OV-3, 48 h, read-out: Activity
ACHN = test: Growth inhibition of human ACHN cells assessed as cell growth at 10^-8 M incubated for 48 hrs by sulforhodamine B assay; conditions: read-out: Activity
Summary of the method: (§2)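 Five-dose assay: five concentrations from 10-fold or ½-log serial dilutions. Cells are plated at 5,000–40,000 per well according to doubling time, grown 24 h, then exposed 48 h at 37 °C, 5% CO₂. Fixed with cold 50% TCA (final addition) for 60 min at 4 °C and stained with 0.4% SRB in 1% acetic acid. Bound dye is solubilized in 10 mM Tris base and read at 515 nm. GI₅₀ is where [(Ti−Tz)/(C−Tz)]×100 = 50, with a time-zero plate as Tz.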

A549 = test: Growth inhibition of human A549/ATCC cells assessed as cell growth at 10^-5 M incubated for 48 hrs by sulforhodamine B assay; conditions: A549, 48 h, read-out: Activity; summary of the method: as §2
786-0 = test: Growth inhibition of human 786-0 cells assessed as cell growth at 10^-8 M incubated for 48 hrs by sulforhodamine B assay; conditions: 786-0, 48 h, read-out: Activity; summary of the method: as §2
HT-29 [3] = test: Growth inhibition of human HT-29 cells assessed as cell growth at 10 uM incubated for 48 hrs by sulforhodamine B assay; conditions: HT-29, 48 h, read-out: Activity
[4] = Growth inhibition of human LOXIMVI cells assessed as cell growth at 10^-8 M incubated for 48 hrs by sulforhodamine B assay; conditions: LOX IMVI, read-out: Activity
[5] = Growth inhibition of human RPMI8226 cells assessed as cell growth at 10^-8 M incubated for 48 hrs by sulforhodamine B assay; conditions: RPMI-8226, 48 h, read-out: Activity
Malme-3M = test: Growth inhibition of human MALME-3M cells assessed as cell growth at 10^-4 M incubated for 48 hrs by sulforhodamine B assay; conditions: read-out: Activity
EKVX = test: Growth inhibition of human EKVX cells assessed as cell growth at 10^-5 M incubated for 48 hrs by sulforhodamine B assay; conditions: read-out: Activity
Summary of the method: (§3)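 Cells seeded at 5,000–40,000/well according to doubling time and preincubated 24 h at 37 °C, 5% CO2. Time-zero plates were TCA-fixed. DMSO concentrate was diluted in medium with 50 µg/ml gentamicin to give five concentrations (10-fold or ½ log steps), then exposed 48 h. Cells were TCA-fixed, stained with 0.4% SRB and read at 515 nm. Percent growth was taken against time-zero and control; GI50, TGI and LC50 derived.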

MCF7 [6] = test: Growth inhibition of human MCF7 cells assessed as cell growth at 10^-5 M incubated for 48 hrs by sulforhodamine B assay; conditions: MCF7, 48 h, read-out: Activity
HT-29 [7] = test: Growth inhibition of human HT-29 cells incubated for 48 hrs by sulforhodamine B assay; conditions: HT-29, 48 h; summary of the method: as §1
[8] = Growth inhibition of human SF268 cells assessed as cell growth at 10^-8 M incubated for 48 hrs by sulforhodamine B assay; conditions: SF-268, 48 h, read-out: Activity
[9] = Growth inhibition of human SW620 cells assessed as cell growth at 10 uM incubated for 48 hrs by sulforhodamine B assay; conditions: SW-620, 48 h, read-out: Activity
MCF7 [10] = test: Growth inhibition of human MCF7 cells assessed as cell growth at 10^-7 M incubated for 48 hrs by sulforhodamine B assay; conditions: MCF7, 48 h, read-out: Activity
[11] = Growth inhibition of human HCT116 cells assessed as cell growth at 10^-7 M incubated for 48 hrs by sulforhodamine B assay; conditions: HCT-116, 48 h, read-out: Activity; summary of the method: as §3
[12] = Growth inhibition of human Hs 578T cells assessed as cell growth at 10^-8 M incubated for 48 hrs by sulforhodamine B assay; conditions: read-out: Activity
[13] = Growth inhibition of human SF295 cells assessed as cell growth at 10^-8 M incubated for 48 hrs by sulforhodamine B assay; conditions: SF-295, 48 h, read-out: Activity
[14] = Growth inhibition of human Caki1 cells assessed as cell growth at 10^-5 M incubated for 48 hrs by sulforhodamine B assay; conditions: CAKI-1, 48 h, read-out: Activity; summary of the method: as §3
[15] = read-out: LC50 (the source's name)
[16] = read-out: pLC50 (the source's name) (converted)

SMILES	growth at 1 µM (MDA-MB-231) [%]	GI50 ([1]; read-out: GI50) [µM]	CC50 [1, 15] [µM]	TGI ([1]; read-out: TGI) [µM]	GI50 ([1]; read-out: pGI50 (converted)) [µM]	CC50 [1, 16] [µM]	TGI ([1]; read-out: pTGI (converted)) [µM]	growth at 100 µM [2] [%]	growth at 0.01 µM (ACHN) [%]	growth at 10 µM (A549) [%]	growth at 0.01 µM (786-0) [%]	growth at 10 µM (HT-29 [3]) [%]	growth at 0.01 µM [4] [%]	growth at 0.01 µM [5] [%]	growth at 100 µM (Malme-3M) [%]	growth at 10 µM (EKVX) [%]	growth at 10 µM (MCF7 [6]) [%]	GI50 (HT-29 [7]; read-out: GI50) [µM]	TGI (HT-29 [7]; read-out: TGI) [µM]	GI50 (HT-29 [7]; read-out: pGI50 (converted)) [µM]	other results
Fc1ccc(-c2nc(Nc3ccc(-c4nc5ccccc5[nH]4)cc3)nc(N3CCOCC3)n2)cc1	73	2.37	> 100	5.53	2.34	> 100	5.5	-49	100	3	100	-23.1	98	100	-58	3	1	2.23	5.39	2.24	CC50 (HT-29 [7]; [15]): > 100 µM; CC50 (HT-29 [7]; [16]): > 100 µM; TGI (HT-29 [7]; read-out: pTGI (converted)): 5.37 µM; growth at 0.01 µM [8]: 95%; growth at 10 µM [9]: 3.57%; growth at 0.1 µM (MCF7 [10]): 89%; growth at 0.1 µM [11]: 94%; growth at 0.01 µM [12]: 95%; growth at 0.01 µM [13]: 93%; growth at 10 µM [14]: -37%
c1ccc2[nH]c(-c3ccc(Nc4nc(N5CCCCC5)nc(N5CCOCC5)n4)cc3)nc2c1	92	2.37	26.9	5.43	2.34	26.9	5.37	-67	101	2	99	-28.1	96	97	-80	5	-10	2.44	5.56	2.45	CC50 (HT-29 [7]; [15]): > 100 µM; CC50 (HT-29 [7]; [16]): > 100 µM; TGI (HT-29 [7]; read-out: pTGI (converted)): 5.62 µM; growth at 0.01 µM [8]: 96%; growth at 10 µM [9]: 5.3%; growth at 0.1 µM (MCF7 [10]): 91%; growth at 0.1 µM [11]: 94%; growth at 0.01 µM [12]: 96%; growth at 0.01 µM [13]: 94%; growth at 10 µM [14]: -55%
c1ccc(-c2nc(Nc3ccc(-c4nc5ccccc5[nH]4)cc3)nc(N3CCOCC3)n2)cc1	63	2.11	8.47	4.23	2.09	8.51	4.27	-100	96	-63	99	-59.9	94	100	-54	-70	-57	0.645	2.19	0.646	CC50 (HT-29 [7]; [15]): 6.45 µM; CC50 (HT-29 [7]; [16]): 6.46 µM; TGI (HT-29 [7]; read-out: pTGI (converted)): 2.19 µM; growth at 0.01 µM [8]: 96%; growth at 10 µM [9]: -82.9%; growth at 0.1 µM (MCF7 [10]): 92%; growth at 0.1 µM [11]: 100%; growth at 0.01 µM [12]: 94%; growth at 0.01 µM [13]: 94%; growth at 10 µM [14]: -100%
Clc1ccc(-c2nc(Nc3ccc(-c4nc5ccccc5[nH]4)cc3)nc(N3CCOCC3)n2)cc1	-55	1.84	100	3.28	1.82	100	3.31	-50	95	-81	99	-78.6	97	100	-16	-80	-66	0.228	0.523	0.229	TGI (HT-29 [7]; read-out: pTGI (converted)): 0.525 µM; growth at 0.01 µM [8]: 98%; growth at 10 µM [9]: -74.2%; growth at 0.1 µM (MCF7 [10]): 86%; growth at 0.1 µM [11]: 93%; growth at 0.01 µM [12]: 90%; growth at 0.01 µM [13]: 97%; growth at 10 µM [14]: -99%
